Experimental data: ChEMBL document CHEMBL1144440, “A-ring-substituted estrogen-3-O-sulfamates: potent multitargeted anticancer agents” (J Med Chem, 2005)
pIC50: −log10 of the molar value.

Assays:
MCF7 = assay: Inhibition of the growth of human breast cancer MCF-7 cells done for 96 hr at 37 degree C with compound; conditions: MCF7, 96 h
SN12C = assay: Concentration required to inhibit the growth of SN12C human renal cancer cells by 50%; assay type: functional
In short: (§1)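 NCI 55 human cancer cell line panel screen; GI50 is the concentration giving 50% growth inhibition; compounds tested over 10^-4 to 10^-8 M.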

HCT-116 = assay: Concentration required to inhibit the growth of HCT116 human colon cancer cells by 50%; assay type: functional
In short: as §1

SF-539 = assay: Concentration required to inhibit the growth of SF-539 human CNS cancer cells by 50%; assay type: functional
In short: as §1

[1] = Concentration required to inhibit the growth of HOP-6 human lung cancer cells by 50%; assay type: functional; conditions: Cancer cell lines
In short: as §1

MDA-MB-435 = assay: Concentration required to inhibit the growth of MDA-MB-435 human breast cancer cells by 50%; assay type: functional
In short: as §1

UACC-62 = assay: Concentration required to inhibit the growth of UACC-62 human melanoma cells by 50%; assay type: functional
In short: as §1

OVCAR-3 = assay: Concentration required to inhibit the growth of OVCAR-3 human ovarian cancer cells by 50%; assay type: functional
In short: as §1

[2] = Mean graph midpoint (MGM) against a panel of human tumor cell lines; assay type: functional
In short: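 NCI 55 cell line panel; mean graph midpoint is the mean concentration giving 50% growth inhibition across all cell lines successfully evaluated; tested range 10^-4 to 10^-8 M, so 0.01 µM is the […] possible value.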

DU-145 = assay: Concentration required to inhibit the growth of DU-145 human prostate cancer cells by 50%; assay type: functional
In short: as §1

Steryl-sulfatase = target: T1, Steryl-sulfatase (Homo sapiens, UniProt P08842); assay: Inhibitory concentration against steroid sulfatase in placental microsomes; parameters: species or system Placenta
T1 sequence (P08842 whole entry): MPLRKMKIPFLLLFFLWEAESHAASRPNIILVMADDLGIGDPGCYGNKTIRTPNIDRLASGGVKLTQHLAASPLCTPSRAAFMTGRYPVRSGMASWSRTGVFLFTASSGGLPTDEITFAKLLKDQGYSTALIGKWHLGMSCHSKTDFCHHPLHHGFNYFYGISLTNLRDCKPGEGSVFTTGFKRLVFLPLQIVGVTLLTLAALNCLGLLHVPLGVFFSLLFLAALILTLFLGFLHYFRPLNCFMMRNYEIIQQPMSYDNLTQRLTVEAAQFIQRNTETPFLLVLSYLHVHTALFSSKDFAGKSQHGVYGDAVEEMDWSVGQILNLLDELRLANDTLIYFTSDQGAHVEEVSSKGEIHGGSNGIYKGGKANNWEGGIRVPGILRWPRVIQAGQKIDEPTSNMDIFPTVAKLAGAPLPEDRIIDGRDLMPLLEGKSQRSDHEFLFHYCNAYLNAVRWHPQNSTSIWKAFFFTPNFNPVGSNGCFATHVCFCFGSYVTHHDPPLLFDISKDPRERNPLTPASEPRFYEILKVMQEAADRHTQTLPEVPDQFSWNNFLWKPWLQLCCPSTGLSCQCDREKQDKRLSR

Mus musculus = assay: Reduction of tumor growth in female mice transplanted with xenografts derived from MDA-MB-435 (ER-) human breast cancer cells after 28 days of treatment at 20 mg/kg oral dose; assay type: functional, organism-based; parameters: dose 20 mg/kg, route oral; conditions: MDA-MB-435, 672 h
In short: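 Oral daily dosing for 28 days. Drug was dissolved in minimal THF, then diluted with propylene glycol. Vehicle controls received THF/propylene glycol. Groups were 12 female mice bearing MDA-MB-435 xenografts, with dosing started at 100-200 mm³. Tumour length and width were measured weekly, volume = l × w²/2, and monitoring continued 28 days after dosing. Growth was compared with controls by Student's t test.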

| Compound | GI50 (MCF7) [nM] | GI50 (HCT-116) [nM] | GI50 (MDA-MB-435) [nM] | GI50 (OVCAR-3) [nM] | GI50 (DU-145) [nM] | GI50 (SN12C) [nM] | GI50 (SF-539) [nM] | GI50 [1] [nM] | MGM [2] [µM] | also measured |
| --- | --- | --- | --- | --- | --- | --- | --- | --- | --- | --- |
| CCOc1cc2c(cc1OS(N)(=O)=O)CC[C@@H]1[C@@H]2CC[C@]2(C)[C@@H](O)CC[C@@H]12 | 610 | – | – | – | – | – | – | – | – | – |
| Cc1cc2c(cc1OS(N)(=O)=O)CC[C@@H]1[C@@H]2CC[C@]2(C)C(=O)CC[C@@H]12 | 260 | – | – | – | – | – | – | – | – | – |
| CCSc1cc2c(cc1O)CC[C@@H]1[C@@H]2CC[C@]2(C)[C@@H](O)CC[C@@H]12 | 23200 | 8500 | 2000 | 14000 | 24000 | 18000 | 16000 | 16000 | 10 | GI50 (UACC-62): 11000 nM |
| CCc1cc2c(cc1OS(N)(=O)=O)CC[C@@H]1[C@@H]2CC[C@]2(C)C(=O)CC[C@@H]12 | 340 | < 10 | < 10 | < 10 | < 10 | < 10 | < 10 | < 10 | 0.014 | GI50 (UACC-62): < 10 nM; pIC50 (Steryl-sulfatase): 5.74 |
| COc1cc2c(cc1OS(N)(=O)=O)CC[C@@H]1[C@@H]2CC[C@]2(C)[C@@H](O)CC[C@@H]12 | – | – | – | – | – | – | – | – | – | pIC50 (Mus musculus): 4.48; pIC50 (Steryl-sulfatase): 7.47 |
| COc1cc2c(cc1OS(=O)(=O)N(C)C)CC[C@@H]1[C@@H]2CC[C@]2(C)C(=O)CC[C@@H]12 | > 10000 | – | – | – | – | – | – | – | – | – |
| CSc1cc2c(cc1OS(N)(=O)=O)CC[C@@H]1[C@@H]2CC[C@]2(C)C(=O)CC[C@@H]12 | 400 | 88 | < 10 | 12 | 22000 | 760 | 45 | 35000 | 0.229 | GI50 (UACC-62): 52 nM; pIC50 (Steryl-sulfatase): 6.92 |
| CCc1cc2c(cc1O)CC[C@@H]1[C@@H]2CC[C@]2(C)[C@@H](O)CC[C@@H]12 | 10500 | 3500 | 1700 | 2900 | 11000 | 7300 | 3300 | 6100 | 6.5 | – |
| C[C@]12CC[C@@H]3c4cc(Br)c(OS(N)(=O)=O)cc4CC[C@H]3[C@@H]1CCC2=O | 6950 | – | – | – | – | – | – | – | – | – |
| C[C@]12CC[C@@H]3c4cc(I)c(OS(N)(=O)=O)cc4CC[C@H]3[C@@H]1CCC2=O | 1590 | – | – | – | – | – | – | – | – | – |
| COc1cc2c(cc1OS(=O)(=O)NC(C)=O)CC[C@@H]1[C@@H]2CC[C@]2(C)C(=O)CC[C@@H]12 | 168000 | – | – | – | – | – | – | – | – | – |
| CCc1cc2c(cc1OS(N)(=O)=O)CC[C@@H]1[C@@H]2CC[C@]2(C)[C@@H](O)CC[C@@H]12 | 70 | < 10 | < 10 | < 10 | < 10 | 40 | < 10 | < 10 | 0.016 | GI50 (UACC-62): < 10 nM; pIC50 (Steryl-sulfatase): 6.00 |
| CCOc1cc2c(cc1OS(N)(=O)=O)CC[C@@H]1[C@@H]2CC[C@]2(C)C(=O)CC[C@@H]12 | 4840 | – | – | – | – | – | – | – | – | pIC50 (Steryl-sulfatase): 6.05 |
| CSc1cc2c(cc1OS(N)(=O)=O)CC[C@@H]1[C@@H]2CC[C@]2(C)[C@@H](O)CC[C@@H]12 | 430 | – | – | – | – | – | – | – | – | – |
| COc1cc2c(cc1OS(N)(=O)=O)CC[C@@H]1[C@@H]2CC[C@]2(C)C(=O)CC[C@@H]12 | 300 | 65 | < 10 | < 10 | 320 | 600 | 120 | 160 | 0.095 | GI50 (UACC-62): 17 nM; pIC50 (Steryl-sulfatase): 7.38 |
| CCSc1cc2c(cc1OS(N)(=O)=O)CC[C@@H]1[C@@H]2CC[C@]2(C)[C@@H](O)CC[C@@H]12 | 23400 | – | – | – | – | – | – | – | – | – |
| COc1cc2c(cc1O)CC[C@@H]1[C@@H]2CC[C@]2(C)[C@@H](O)CC[C@@H]12 [2-METHOXYESTRADIOL] | – | 470 | 80 | 210 | 1800 | 950 | 320 | 700 | 1.3 | GI50 (UACC-62): 360 nM |
| C[C@]12CC[C@@H]3c4ccc(OS(N)(=O)=O)cc4CC[C@H]3[C@@H]1CCC2=O [EMATE] | – | – | – | – | – | – | – | – | – | pIC50 (Steryl-sulfatase): 7.66 |

More lines, main results first:

| GI50 (MCF7) [nM] | GI50 (HCT-116) [nM] | GI50 (MDA-MB-435) [nM] | GI50 (OVCAR-3) [nM] | GI50 (DU-145) [nM] | Compound | GI50 (SN12C) [nM] | GI50 (SF-539) [nM] | GI50 [1] [nM] | MGM [2] [µM] | also measured |
| --- | --- | --- | --- | --- | --- | --- | --- | --- | --- | --- |
| > 10000 | – | – | – | – | C[S+]([O-])c1cc2c(cc1O)CC[C@@H]1[C@@H]2CC[C@]2(C)C(=O)CC[C@@H]12 (some centres undefined) | – | – | – | – | – |
| 33000 | – | – | – | – | C[C@]12CC[C@@H]3c4cc(Br)c(O)cc4CC[C@H]3[C@@H]1CCC2=O | – | – | – | – | – |
| 57600 | – | – | – | – | CCc1cc2c(cc1O)CC[C@@H]1[C@@H]2CC[C@]2(C)C(=O)CC[C@@H]12 | – | – | – | – | – |
| 38000 | – | – | – | – | C[C@]12CC[C@@H]3c4cc(I)c(O)cc4CC[C@H]3[C@@H]1CCC2=O | – | – | – | – | – |
| 3960 | – | – | – | – | CSc1cc2c(cc1O)CC[C@@H]1[C@@H]2CC[C@]2(C)[C@@H](O)CC[C@@H]12 | – | – | – | – | – |
| 33400 | 20000 | 12000 | 22000 | 85000 | CSc1cc2c(cc1O)CC[C@@H]1[C@@H]2CC[C@]2(C)C(=O)CC[C@@H]12 | 19000 | 14000 | 27000 | 20.4 | GI50 (UACC-62): 12000 nM |
| 9040 | – | – | – | – | CCOc1cc2c(cc1O)CC[C@@H]1[C@@H]2CC[C@]2(C)C(=O)CC[C@@H]12 | – | – | – | – | – |
| 31900 | – | – | – | – | CCSc1cc2c(cc1O)CC[C@@H]1[C@@H]2CC[C@]2(C)C(=O)CC[C@@H]12 | – | – | – | – | – |
| 66000 | – | – | – | – | C[C@]12CC[C@@H]3c4cc(S(C)(=O)=O)c(O)cc4CC[C@H]3[C@@H]1CCC2=O | – | – | – | – | – |
| 35200 | 3200 | 2200 | 2300 | 13000 | CCSc1cc2c(cc1OS(N)(=O)=O)CC[C@@H]1[C@@H]2CC[C@]2(C)C(=O)CC[C@@H]12 | 11000 | 1400 | 6900 | 5.62 | GI50 (UACC-62): 5900 nM |
| 21300 | – | – | – | – | COc1cc2c(cc1O)CC[C@@H]1[C@@H]2CC[C@]2(C)C(=O)CC[C@@H]12 | – | – | – | – | – |
